Assay results from ChEMBL document CHEMBL4513216, “Probing the Open Global Health Chemical Diversity Library for Multistage-Active Starting Points for Next-Generation Antimalarials” (ACS Infect Dis, 2020).

Experiment: Toxicity liver stage against HepG2, at 10uM
Assay type: cell-based
Set-up: test concentration 10 uM, cell line HepG2-A16-CD81EGFP
Conditions: human, HepG2-A16-CD81EGFP cells; read-out: INHIBITION
How it was run: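 Uninfected HepG2-A16-CD81EGFP cells, 3 × 10^3 per well, 1536-well, plated on prespotted compound at 10 μM final, parasite-free screening media added to match infected plates; puromycin 10 μM positive, DMSO 0.5% negative; run in parallel with 48 h PbLuc assay at 37 °C, 5% CO2; viability by CellTiter-Glo luminescence, normalized to controls.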

Structure (SMILES) | cytotoxicity at 10 µM [%]
CCc1nc(C2CCCN(C(=O)c3cnn(CC)c3)C2)no1 (centres undefined) | 4.16
CCOc1cc(C)ccc1NC(=O)N(C)Cc1cnn(C)c1 | -7.15
O=C(c1cnccn1)N1CCCC2(COCCN(CC3CC3)C2)C1 (centres undefined) | 1.39
COc1cccc(CN2CCCC3(CCN(C(=O)c4ccco4)C3)C2)c1 (centres undefined) | 6.34
Cc1cccc(CN2CCC3(CCCN(C(=O)c4ccoc4)C3)C2=O)n1 (centres undefined) | 3.19
COc1cc2c(cc1OC)S(=O)(=O)N(Cc1cc(C)on1)C2=O | 11.3
O=C(Cc1ccc(-n2cccn2)cc1)N1CCCC(n2cccn2)C1 (centres undefined) | 4.6
Cc1c(C(=O)NC2CCCOC2)nnn1-c1ccccc1 (centres undefined) | -24.5
CC(C(=O)N(C)C1CCCCC1)S(=O)(=O)Cc1csc(-c2cccs2)n1 (centres undefined) | -4.27
O=C(O)[C@@H]1CN(C(=O)CN2Cc3ccccc3C2)C[C@H]1c1ccncc1 | 4.85
COc1cc(C(=O)NCCCO)cc2occc12 | 5.47
Cc1ccc(C(=O)N2C[C@@H]3CCCO[C@@H]3[C@H](N(C)Cc3ccco3)C2)o1 | 5.51
Cc1nn(C)c2cnn(CC(=O)NCc3ccc4c(c3)OCO4)c12 | 4.45
O=C(c1cn[nH]c1)N1CCC2(CCCN(Cc3ccc(F)c(F)c3)C2)C1 (centres undefined) | 6.07
CO[C@H]1CN(Cc2nc3ccccc3n2C)C[C@@]12CCCO2 | 4.32
Cc1nc(-c2nnc[nH]2)sc1C(=O)N1CCCC1c1cccs1 (centres undefined) | 11.1
O=C(C1CCOCC1)N1CCCC1c1cncc(CN2CCCC2)n1 (centres undefined) | -0.802
COc1ccc(N(CCC(N)=O)C(=O)CSc2ccc(F)c(F)c2)cc1 | 4.13
Cc1cnc(NC(=O)c2cccc(CN(C)Cc3ccno3)c2)s1 | 61.3
FC(F)(F)Cc1noc(CN2CCCC2c2noc(C3CC3)n2)n1 (centres undefined) | -2.7
O=C(NCCc1nccs1)C(c1ccccc1)n1cnnn1 (centres undefined) | 5.28
CC(C)(C)c1nnc2n1C(C(=O)N1CCCC1)CC2 (centres undefined) | 1.61
O=C(NCCC(=O)N1CCCc2ccccc21)c1cc(F)cc(F)c1 | -6.14
Cc1oc(-c2ccsc2)nc1CNC(C)Cn1cccn1 (centres undefined) | -9.81
CCc1n[nH]c(C2CN(C(=O)c3ccnc(N(C)C)c3)CCO2)n1 (centres undefined) | 6.66
O=C([C@H]1C[C@H]2[C@H](CCN2Cc2cccs2)O1)N1CCOCC1 | 0.582
Cn1ccc(C(=O)NCc2ccccc2CN2CCCC2)cc1=O | -17.1

Structure (SMILES) | cytotoxicity at 10 µM [%]
O=C1CC(NS(=O)(=O)NCc2ccccc2)CN1c1ccccc1Cl (centres undefined) | -5.68
CSCCC(=O)N1CCN(CC(O)C(C)(C)C)CC1 (centres undefined) | -2.06
O=C(CO)N1CCCC(c2cc(C(F)(F)F)[nH]n2)C1 (centres undefined) | -5.12
O=C1CC(N(C(=O)c2ccc3[nH]c4c(c3c2)CCCC4)C2CC2)C(=O)N1 (centres undefined) | -3.79
CCS(=O)(=O)N1C[C@@H](C(=O)NC(C)C)[C@@]2(Cc3ccccc3C(=O)N2)C1 | 1.11
Cc1nc2cc(CNC(=O)C3CC(=O)N(CCN(C)C)C3)ccc2n1C (centres undefined) | -4.31
CCc1nc(C)c([C@H]2CN(C)C[C@@H]2C(=O)NCCc2cnccn2)[nH]1 | -9.52
O[C@]12CCNC[C@H]1CN(c1ccnc3ccccc13)CC2 | 8.33
COCC(O)CN(C)c1ccnc2ccc(Cl)cc12 (centres undefined) | -5.93
CN1CCC(N2CC[C@@H]3[C@@H](CCC(=O)N3CCC3=CCCCC3)C2)CC1 | -6.53
CNC(=O)CN1CC[C@H]2CN(C(=O)c3ccc(C)cc3)C[C@H]2C1 | -4.06
COc1ccsc1C(=O)NC1CCN(c2ccc(C#N)cc2)CC1 | -1.03
CC(=O)c1cc(C(=O)N2Cc3ccccc3OC3(CCOCC3)C2)cs1 | -20
O=c1[nH]c(-c2ccccc2F)nc2c1CCNC2 | -2.72
CC(C)c1nnsc1CNC(=O)C1CCN(C(=O)C2CCCC2)CC1 | 1.05
Cc1cc(NCCSc2nccn2C)n2ncnc2n1 | 17.5
Cc1nn(C)cc1CN(C)C(=O)c1cccnc1 | 0.992
O=C1CCc2cc(-c3csc(CCN4CCCC4=O)n3)ccc2N1 | -6.64
O=C(c1ccsc1)N1CCO[C@@H]2CN(Cc3ccco3)CC[C@@H]2C1 | -98.6
COC1COC2(CCN(CC3CC3)CC2)C1 (centres undefined) | -103
Cc1cc(CN(C)C(=O)c2cccc(N3CCCS3(=O)=O)c2)no1 | -10.2
COc1ccccc1CN1C(=O)O[C@@H]2CN(c3ccccn3)C[C@@H]21 | 5.97
CCC1(CC)C(=O)NC(=O)N=C1Nc1ccc(C)cc1 | -6.34
O=C(NCCCN1CCN(c2ncccn2)CC1)Nc1ccccn1 | -7.48
Cc1cc(C(=O)N2CCCN(Cc3cnn(C)c3)CC2)no1 | -2.92
Cc1nn(C)c2ncnc(N3CCCC(C)(O)C3)c12 (centres undefined) | 0.541
COCCN1CCCC(CN(C)c2nc3c(s2)c(C)nn3C)C1 (centres undefined) | 5.37
